Blank lines part the entries; values can stand above or below the compound they belong to. Active and inactive are the calls of the source. The calls are words filed in the database; no cut-off is given here.
How the values were obtained:
PBMC [1] = assay: Cytotoxicity in human PBMC assessed as reduction in cell viability at 250 nM relative to control; format: cell-based
PBMC [2] = assay: Antiinflammatory activity in human PBMC assessed as reduction in anti-CD3/CD28 antibody-stimulated IFN-gamma expression at 250 nM preincubated for 1 hr followed by anti-CD3/CD28 antibody stimulation measured after 24 hrs in presence of KZR-504 by ELISA; format: functional, cell-based
Procedure, shortened: (§1)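 Healthy-donor PBMC, thawed from cryopreservation, 250 000 cells/well in RPMI 1640/5% FBS. Pretreated 1 h at 37 °C with compound alone or combined (0.1% DMSO final), washed 4 times, then stimulated 24 h with anti-CD3 and anti-CD28 antibodies. TNFα and IFNγ in supernatants by electrochemiluminescent ELISA; expressed relative to DMSO-treated controls (n = 6).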

Mus musculus [3] = organism: Mus musculus; assay: Selectivity ratio of IC50 for proteosome beta 5 in mouse A20 cells to IC50 for LMP7 in mouse A20 cells; format: cell-based
Procedure, shortened: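 Mouse A20 B-cell lymphoma cell lysate (1 mg/mL, hypotonic 20 mM Tris pH 8, 5 mM EDTA) treated with serially diluted compound for 1 h at 25 °C. Then 5 μM biotinylated active-site probe for 2 h at 25 °C, guanidine denaturation and streptavidin bead capture. Subunit-specific antibody and HRP chemiluminescence, signal normalized to protein, IC50 from percent activity versus DMSO controls.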

PBMC [4] = assay: Cytotoxicity in human PBMC assessed as reduction in cell viability at 125 nM relative to control; format: cell-based; conditions: 0.125 µM
[5] = Half life in Balb/c mouse at 2 mg/kg, iv; format: ADME, organism-based; conditions: in vivo
Procedure, shortened: (§2)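 Female BALB/c mice aged 7−8 weeks, given 2 mg/kg iv in 25% PEG300/WFI. Cardiac blood taken at 2, 5, 10, 20, 30, 60 and 120 min postdose into sodium heparin and processed to plasma (n = 3/time point). Proteins precipitated with acetonitrile; drug measured by LC−MS/MS. Noncompartmental analysis of mean concentrations at nominal times and target doses.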

[6] = Clearance in Balb/c mouse at 2 mg/kg, iv; format: ADME, organism-based; conditions: in vivo; procedure, shortened: as §2
PBMC [7] = assay: Antiinflammatory activity in human PBMC assessed as reduction in anti-CD3/CD28 antibody-stimulated TNF-alpha expression at 125 nM preincubated for 1 hr followed by anti-CD3/CD28 antibody stimulation measured after 24 hrs by ELISA; format: functional, cell-based; procedure, shortened: as §1
PBMC [8] = assay: Antiinflammatory activity in human PBMC assessed as reduction in anti-CD3/CD28 antibody-stimulated TNF-alpha expression at 125 nM preincubated for 1 hr followed by anti-CD3/CD28 antibody stimulation measured after 24 hrs in presence of KZR-504 by ELISA; format: functional, cell-based; procedure, shortened: as §1
Mus musculus [9] = assay: In vivo inhibition of LMP7 in Balb/c mouse splenocytes at 20 mg/kg, iv followed by dosing repeat on day 6, 8, 11, 13 and 15 and measured on 1 hr post last dose; format: functional, organism-based
Procedure, shortened: (§3)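 BALB/c mice dosed iv bolus in 10% sulfobutyl ether−β-cyclodextrin/10 mM sodium citrate pH 3.5; tissues taken 1 h after administration. Splenocytes strained and red cells lysed; kidney frozen, then bead-homogenized. Hypotonic lysate (20 mM Tris pH 8, 5 mM EDTA) at 1 mg/mL (spleen) or 5 mg/mL (kidney) run in the ProCISE active-site ELISA. Background-subtracted, protein-normalized activity relative to vehicle animals; n = 3.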

Mus musculus [10] = assay: In vivo inhibition of LMP2 in Balb/c mouse splenocytes at 20 mg/kg, iv followed by dosing repeat on day 6, 8, 11, 13 and 15 and measured on 1 hr post last dose; format: functional, organism-based; procedure, shortened: as §3
Mus musculus [11] = assay: In vivo inhibition of MECL-1 in Balb/c mouse splenocytes at 20 mg/kg, iv followed by dosing repeat on day 6, 8, 11, 13 and 15 and measured on 1 hr post last dose; format: functional, organism-based; procedure, shortened: as §3
Mus musculus [12] = assay: Antiarthritic activity in type 2 collagen antibody/LPS induced Balb/c mouse assessed as reduction in disease burden at 20 mg/kg, iv followed by dosing repeat on day 6, 8, 11, 13 and 15 and measured until day 18; format: functional, organism-based
Procedure, shortened: (§4)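 CAIA in 7−8 week old female BALB/c mice on breeder chow. Induced with 1.75 mg of a 5-antibody anti-type II collagen cocktail iv on day 0, then 25 μg LPS ip on day 3. Dosed as single iv boluses in 10% (w/v) sulfobutyl ether−β-cyclodextrin/10 mM sodium citrate (pH 3.5); vehicle-treated group included.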

[13] = target: T1, Proteasome subunit beta type-8 (Homo sapiens) (UniProt P28062); assay: Inhibition of LMP7 in human PBMC at 125 nM in presence of KZR-504 by ELISA
T1 sequence (whole entry): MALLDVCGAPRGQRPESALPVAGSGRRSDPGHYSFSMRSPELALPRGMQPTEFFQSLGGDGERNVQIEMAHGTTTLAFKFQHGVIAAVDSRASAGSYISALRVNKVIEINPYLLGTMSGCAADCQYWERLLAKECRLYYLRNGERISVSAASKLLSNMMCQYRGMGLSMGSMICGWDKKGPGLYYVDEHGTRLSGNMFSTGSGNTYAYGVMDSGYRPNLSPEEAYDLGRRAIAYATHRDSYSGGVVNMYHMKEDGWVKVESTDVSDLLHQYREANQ
Procedure, shortened: (§5)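 Cryopreserved healthy-donor human PBMC in RPMI 1640 with 5% heat-inactivated FBS, exposed to compound (0.1% DMSO final) for 1 h at 37 °C, 5% CO2, then washed. Subunit-specific active-site occupancy read by ProCISE: biotinylated active-site probe binding, denaturation, streptavidin capture, subunit-specific antibody and HRP chemiluminescence. Signal normalized to protein and expressed relative to DMSO controls.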

[14] = target: T2, Proteasome subunit beta type-10 (Homo sapiens) (UniProt P40306); assay: Inhibition of MECL1 in human PBMC at 125 nM in presence of KZR-504 by ELISA; procedure, shortened: as §5
T2 sequence (whole entry): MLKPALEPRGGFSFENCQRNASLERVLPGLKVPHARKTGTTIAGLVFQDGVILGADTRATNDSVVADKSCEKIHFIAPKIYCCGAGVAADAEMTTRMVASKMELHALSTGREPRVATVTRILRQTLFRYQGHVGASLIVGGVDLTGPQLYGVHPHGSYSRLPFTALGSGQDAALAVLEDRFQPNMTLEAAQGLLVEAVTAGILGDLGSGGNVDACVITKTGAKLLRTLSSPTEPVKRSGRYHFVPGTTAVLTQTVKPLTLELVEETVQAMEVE

[15] = Toxicity in Balb/c mouse assessed as change in body weight at 20 mg/kg, iv followed by dosing repeat on day 6, 8, 11, 13 and 15 and co-treated with 5 mg/kg, iv KZR-504 and measured until day 18; format: organism-based; conditions: in vivo
Mus musculus [16] = assay: Antiarthritic activity in type 2 collagen antibody/LPS induced Balb/c mouse assessed as reduction in disease burden at 5 mg/kg, iv followed by dosing repeat on day 6, 8, 11, 13 and 15 and measured until day 18; format: functional, organism-based; procedure, shortened: as §4
Mus musculus [17] = assay: Antiarthritic activity in type 2 collagen antibody/LPS induced Balb/c mouse assessed as reduction in disease burden at 5 mg/kg, iv followed by dosing repeat on day 6, 8, 11, 13 and 15 and measured until day 18

Compound: Cc1ccc(CC[C@H](NC(=O)[C@H](Cc2ccccc2)NC(=O)[C@H](CC(C)C)NC(=O)CN2CCCCCC2)C(=O)[C@@]2(C)CO2)cc1
Activity (PBMC [1]): 30% | Activity (PBMC [2]): inactive

half-life [5]: < 7 min | clearance [6]: > 73 mL/min/kg | inhibition [13]: Active | inhibition [14]: Active
Compound: COc1ccc(C[C@H](NC(=O)[C@@H](C)NC(=O)[C@H]2CC[C@H](O)CC2)C(=O)N[C@@H](CC2=CCCC2)C(=O)[C@@]2(C)CO2)cc1
Ratio IC50 (Mus musculus [3]): 7 | Activity (PBMC [4]): 30% | Activity (PBMC [7]): Active | Activity (PBMC [8]): Active | inhibition (Mus musculus [9]): Active | inhibition (Mus musculus [10]): Active | inhibition (Mus musculus [11]): Active | Activity (Mus musculus [12]): inactive | Activity [15]: Non-Toxic

Compound: COc1ccc([C@@H](O)[C@H](NC(=O)[C@H](C)NC(=O)CN2CCOCC2)C(=O)N[C@@H](CC2=CCCC2)C(=O)[C@@]2(C)CO2)cc1 [ZETOMIPZOMIB]
Activity (Mus musculus [16]): Active | Activity (Mus musculus [17]): Active

Reference: ChEMBL document CHEMBL4411269, “Required Immunoproteasome Subunit Inhibition Profile for Anti-Inflammatory Efficacy and Clinical Candidate KZR-616 ((2 S,3 R)- N-(( S)-3-(Cyclopent-1-en-1-yl)-1-(( R)-2-methyloxiran-2-yl)-1-oxopropan-2-yl)-3-hydroxy-3-(4-methoxyphenyl)-2-(( S)-2-(2-morpholinoacetamido)propanamido)propenamide)” (J Med Chem, 2018)
